Assay results published in ChEMBL document CHEMBL5113397, “Identification, optimization, and biological evaluation of 3-O-β-chacotriosyl ursolic acid derivatives as novel SARS-CoV-2 entry inhibitors by targeting the prefusion state of spike protein” (Eur J Med Chem, 2022).
Calls of active or inactive are those of the source. The calls are words filed in the database; no cut-off is given here.

Columns and labels:
[1] = system: SARS-CoV-2; experiment: Antiviral activity against pseudovirus SARS-CoV-2 spike protein infected human HEK293T cells overexpressing ACE2 assessed as inhibition on pseudovirus infection at 10 uM incubated for 48 hrs by luciferase assay; assay type: functional; settings: Severe acute respiratory syndrome coronavirus 2, HEK-293T
Summary of the method: (§1)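 S plasmid (wild type, or E484K, D614G or N501Y mutant) transfected into 293T cells; PsV-containing supernatant harvested at 48 h. 293T-ACE2 cells seeded 24 h ahead, then given an equal-volume mix of compound dilutions and PsV supernatant for 48 h. Cells lysed and luciferase activity quantified. Mean ± SD of three experiments.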

[2] = system: SARS-CoV-2; experiment: Antiviral activity against pseudovirus SARS-CoV-2 spike protein infected human HEK293T cells overexpressing ACE2 assessed as inhibition on pseudovirus infection at 40 uM incubated for 48 hrs by luciferase assay; assay type: functional; settings: Severe acute respiratory syndrome coronavirus 2, HEK-293T; summary of the method: as §1
[3] = Selectivity index, ratio of CC50 for cytotoxicity against human HEK293T cells overexpressing human ACE2 to EC50 for antiviral activity against SARS-CoV-2 VSV-G pseudotyped virus infected human HEK293T cells overexpressing ACE2; assay type: toxicity, cell-based; settings: read-out: Ratio CC50/EC50
[4] = system: SARS-CoV-2; experiment: Antiviral activity against pseudovirus SARS-CoV-2 spike protein infected human HEK293T cells overexpressing ACE2 assessed as inhibition on pseudovirus infection incubated for 48 hrs by luciferase assay; assay type: functional, organism-based; settings: Severe acute respiratory syndrome coronavirus 2, HEK-293T; summary of the method: as §1
[5] = system: SARS-CoV-2; experiment: Antiviral activity against SARS-CoV-2 VSV-G pseudotyped virus infected human HEK293T cells overexpressing ACE2 incubated for 48 hrs by luciferase assay; assay type: functional, organism-based; settings: Severe acute respiratory syndrome coronavirus 2, HEK-293T
[6] = system: SARS-CoV-2; experiment: Antiviral activity against pseudotyped spike protein mutant B.1.351 SARS-CoV-2 Beta variant infected human HEK293T cells overexpressing ACE2 assessed as inhibition on viral entry incubated for 48 hrs by luciferase assay; assay type: functional, organism-based, Severe acute respiratory syndrome coronavirus 2
[7] = system: SARS-CoV-2; experiment: Antiviral activity against pseudotyped spike protein mutant B.1.1.7 SARS-CoV-2 Alpha variant infected human HEK293T cells overexpressing ACE2 assessed as inhibition on viral entry incubated for 48 hrs by luciferase assay; assay type: functional, organism-based, Severe acute respiratory syndrome coronavirus 2
[8] = system: SARS-CoV-2; experiment: Antiviral activity against pseudovirus SARS-CoV-2 spike protein with D614G mutant infected human HEK293T cells overexpressing ACE2 assessed as inhibition on pseudovirus infection at 5 to 40 uM incubated for 48 hrs by luciferase assay; assay type: functional, organism-based; settings: Severe acute respiratory syndrome coronavirus 2, dose 5-40 µM; summary of the method: as §1
[9] = system: SARS-CoV-2; experiment: Antiviral activity against pseudovirus SARS-CoV-2 spike protein mutant Omicron variant infected human HEK293T cells overexpressing ACE2 assessed as inhibition on viral entry incubated for 48 hrs by luciferase assay; assay type: functional, organism-based, Severe acute respiratory syndrome coronavirus 2
[10] = system: SARS-CoV-2; experiment: Antiviral activity against pseudovirus spike protein mutant B.1.617.2 SARS-CoV-2 Delta variant infected human HEK293T cells overexpressing ACE2 assessed as inhibition on viral entry incubated for 48 hrs by luciferase assay; assay type: functional, organism-based, Severe acute respiratory syndrome coronavirus 2
[11] = system: SARS-CoV-2; experiment: Antiviral activity against pseudotyped spike protein mutant P.10 SARS-CoV-2 Gamma variant infected human HEK293T cells overexpressing ACE2 assessed as inhibition on viral entry incubated for 48 hrs by luciferase assay; assay type: functional, organism-based, Severe acute respiratory syndrome coronavirus 2
[12] = system: SARS-CoV-2; experiment: Antiviral activity against pseudovirus SARS-CoV-2 spike protein with N501Y mutant infected human HEK293T cells overexpressing ACE2 assessed as inhibition on pseudovirus infection at 5 to 40 uM incubated for 48 hrs by luciferase assay; assay type: functional, organism-based; settings: Severe acute respiratory syndrome coronavirus 2, dose 5-40 µM; summary of the method: as §1
[13] = system: SARS-CoV-2; experiment: Antiviral activity against pseudovirus SARS-CoV-2 spike protein with E484K mutant infected human HEK293T cells overexpressing ACE2 assessed as inhibition on pseudovirus infection at 5 to 40 uM incubated for 48 hrs by luciferase assay; assay type: functional, organism-based; settings: Severe acute respiratory syndrome coronavirus 2, dose 5-40 µM; summary of the method: as §1

Compound | inhibition at 10 µM [1] | inhibition at 40 µM [2] | EC50 [4] | other results
O=C(/C=C/c1ccc(O)c2oc(-c3ccc(O)c(O)c3)cc12)O[C@H](Cc1ccc(O)c(O)c1)C(=O)O | 98.3% | 80.2% | – | –
C[C@H]1[C@H](C)CC[C@]2(C(=O)Nc3ccc(-c4ccccc4)cc3)CC[C@]3(C)C(=CC[C@@H]4[C@@]5(C)CC[C@H](O[C@@H]6O[C@H](CO)[C@@H](O[C@@H]7O[C@@H](C)[C@H](O)[C@@H](O)[C@H]7O)[C@H](O)[C@H]6O[C@@H]6O[C@@H](C)[C@H](O)[C@@H](O)[C@H]6O)C(C)(C)[C@@H]5CC[C@]43C)[C@H]12 | 27.4% | 16.9% | – | –
C[C@H]1[C@H](C)CC[C@]2(C(=O)Nc3ccc4sccc4c3)CC[C@]3(C)C(=CC[C@@H]4[C@@]5(C)CC[C@H](O[C@@H]6O[C@H](CO)[C@@H](O[C@@H]7O[C@@H](C)[C@H](O)[C@@H](O)[C@H]7O)[C@H](O)[C@H]6O[C@@H]6O[C@@H](C)[C@H](O)[C@@H](O)[C@H]6O)C(C)(C)[C@@H]5CC[C@]43C)[C@H]12 | -21.7% | -31.8% | – | –
C[C@H]1[C@H](C)CC[C@]2(C(=O)Nc3ccc4c(c3)OCCO4)CC[C@]3(C)C(=CC[C@@H]4[C@@]5(C)CC[C@H](O[C@@H]6O[C@H](CO)[C@@H](O[C@@H]7O[C@@H](C)[C@H](O)[C@@H](O)[C@H]7O)[C@H](O)[C@H]6O[C@@H]6O[C@@H](C)[C@H](O)[C@@H](O)[C@H]6O)C(C)(C)[C@@H]5CC[C@]43C)[C@H]12 | 30.4% | -2.49% | – | –
COc1ccc(CNC(=O)[C@]23CC[C@@H](C)[C@H](C)[C@H]2C2=CC[C@@H]4[C@@]5(C)CC[C@H](O[C@@H]6O[C@H](CO)[C@@H](O[C@@H]7O[C@@H](C)[C@H](O)[C@@H](O)[C@H]7O)[C@H](O)[C@H]6O[C@@H]6O[C@@H](C)[C@H](O)[C@@H](O)[C@H]6O)C(C)(C)[C@@H]5CC[C@@]4(C)[C@]2(C)CC3)cc1 | 85.7% | 36.3% | 11.8 µM | selectivity ratio [3]: > 10; EC50 [5]: > 100 µM
C[C@H]1[C@H](C)CC[C@]2(C(=O)Nc3ccccc3Cl)CC[C@]3(C)C(=CC[C@@H]4[C@@]5(C)CC[C@H](O[C@@H]6O[C@H](CO)[C@@H](O[C@@H]7O[C@@H](C)[C@H](O)[C@@H](O)[C@H]7O)[C@H](O)[C@H]6O[C@@H]6O[C@@H](C)[C@H](O)[C@@H](O)[C@H]6O)C(C)(C)[C@@H]5CC[C@]43C)[C@H]12 | – | – | 12.7 µM | –
C[C@H]1[C@H](C)CC[C@]2(C(=O)Nc3ccc4ncccc4c3)CC[C@]3(C)C(=CC[C@@H]4[C@@]5(C)CC[C@H](O[C@@H]6O[C@H](CO)[C@@H](O[C@@H]7O[C@@H](C)[C@H](O)[C@@H](O)[C@H]7O)[C@H](O)[C@H]6O[C@@H]6O[C@@H](C)[C@H](O)[C@@H](O)[C@H]6O)C(C)(C)[C@@H]5CC[C@]43C)[C@H]12 | 33.1% | 27.4% | – | –
COc1cccc(OC)c1NC(=O)[C@]12CC[C@@H](C)[C@H](C)[C@H]1C1=CC[C@@H]3[C@@]4(C)CC[C@H](O[C@@H]5O[C@H](CO)[C@@H](O[C@@H]6O[C@@H](C)[C@H](O)[C@@H](O)[C@H]6O)[C@H](O)[C@H]5O[C@@H]5O[C@@H](C)[C@H](O)[C@@H](O)[C@H]5O)C(C)(C)[C@@H]4CC[C@@]3(C)[C@]1(C)CC2 | 96.8% | 46.8% | 9.84 µM | EC50 [6]: 11.6 µM; EC50 [7]: 7.68 µM; inhibition [8]: Active; EC50 [9]: 7.23 µM; EC50 [10]: 1.78 µM; selectivity ratio [3]: > 10.2; EC50 [11]: 2.66 µM; inhibition [12]: Active; EC50 [5]: > 100 µM; inhibition [13]: Active
C[C@H]1[C@H](C)CC[C@]2(C(=O)NC(c3ccccc3)c3ccccc3)CC[C@]3(C)C(=CC[C@@H]4[C@@]5(C)CC[C@H](O[C@@H]6O[C@H](CO)[C@@H](O[C@@H]7O[C@@H](C)[C@H](O)[C@@H](O)[C@H]7O)[C@H](O)[C@H]6O[C@@H]6O[C@@H](C)[C@H](O)[C@@H](O)[C@H]6O)C(C)(C)[C@@H]5CC[C@]43C)[C@H]12 | 1.58% | 0.47% | – | –
C[C@H]1[C@H](C)CC[C@]2(C(=O)Nc3ccc(Cc4ccccc4)cc3)CC[C@]3(C)C(=CC[C@@H]4[C@@]5(C)CC[C@H](O[C@@H]6O[C@H](CO)[C@@H](O[C@@H]7O[C@@H](C)[C@H](O)[C@@H](O)[C@H]7O)[C@H](O)[C@H]6O[C@@H]6O[C@@H](C)[C@H](O)[C@@H](O)[C@H]6O)C(C)(C)[C@@H]5CC[C@]43C)[C@H]12 | 19.2% | 10.3% | – | –
COc1ccccc1NC(=O)[C@]12CC[C@@H](C)[C@H](C)[C@H]1C1=CC[C@@H]3[C@@]4(C)CC[C@H](O[C@@H]5O[C@H](CO)[C@@H](O[C@@H]6O[C@@H](C)[C@H](O)[C@@H](O)[C@H]6O)[C@H](O)[C@H]5O[C@@H]5O[C@@H](C)[C@H](O)[C@@H](O)[C@H]5O)C(C)(C)[C@@H]4CC[C@@]3(C)[C@]1(C)CC2 | – | – | 10.7 µM | selectivity ratio [3]: 4.05
C[C@H]1[C@H](C)CC[C@]2(C(=O)NCc3ccccc3)CC[C@]3(C)C(=CC[C@@H]4[C@@]5(C)CC[C@H](O[C@@H]6O[C@H](CO)[C@@H](O[C@@H]7O[C@@H](C)[C@H](O)[C@@H](O)[C@H]7O)[C@H](O)[C@H]6O[C@@H]6O[C@@H](C)[C@H](O)[C@@H](O)[C@H]6O)C(C)(C)[C@@H]5CC[C@]43C)[C@H]12 | 92.5% | 59.2% | 12 µM | selectivity ratio [3]: > 10; EC50 [5]: > 100 µM
C[C@H]1[C@H](C)CC[C@]2(C(=O)Nc3ccc4ccccc4c3)CC[C@]3(C)C(=CC[C@@H]4[C@@]5(C)CC[C@H](O[C@@H]6O[C@H](CO)[C@@H](O[C@@H]7O[C@@H](C)[C@H](O)[C@@H](O)[C@H]7O)[C@H](O)[C@H]6O[C@@H]6O[C@@H](C)[C@H](O)[C@@H](O)[C@H]6O)C(C)(C)[C@@H]5CC[C@]43C)[C@H]12 | 14.5% | -7.27% | – | –
C[C@H]1[C@H](C)CC[C@]2(C(=O)NCCc3ccccc3)CC[C@]3(C)C(=CC[C@@H]4[C@@]5(C)CC[C@H](O[C@@H]6O[C@H](CO)[C@@H](O[C@@H]7O[C@@H](C)[C@H](O)[C@@H](O)[C@H]7O)[C@H](O)[C@H]6O[C@@H]6O[C@@H](C)[C@H](O)[C@@H](O)[C@H]6O)C(C)(C)[C@@H]5CC[C@]43C)[C@H]12 | 49.5% | 28.2% | – | –
C[C@H]1[C@H](C)CC[C@]2(C(=O)Nc3ccc4c(cnn4C)c3)CC[C@]3(C)C(=CC[C@@H]4[C@@]5(C)CC[C@H](O[C@@H]6O[C@H](CO)[C@@H](O[C@@H]7O[C@@H](C)[C@H](O)[C@@H](O)[C@H]7O)[C@H](O)[C@H]6O[C@@H]6O[C@@H](C)[C@H](O)[C@@H](O)[C@H]6O)C(C)(C)[C@@H]5CC[C@]43C)[C@H]12 | 51.9% | 41.1% | – | –
C[C@H]1[C@H](C)CC[C@]2(C(=O)N3CCc4ccccc4C3)CC[C@]3(C)C(=CC[C@@H]4[C@@]5(C)CC[C@H](O[C@@H]6O[C@H](CO)[C@@H](O[C@@H]7O[C@@H](C)[C@H](O)[C@@H](O)[C@H]7O)[C@H](O)[C@H]6O[C@@H]6O[C@@H](C)[C@H](O)[C@@H](O)[C@H]6O)C(C)(C)[C@@H]5CC[C@]43C)[C@H]12 | 58.7% | 32.5% | – | –
